Assay [1] addresses T1, B2 bradykinin receptor (Cavia porcellus, UniProt O70526).
T1 sequence (O70526 whole entry): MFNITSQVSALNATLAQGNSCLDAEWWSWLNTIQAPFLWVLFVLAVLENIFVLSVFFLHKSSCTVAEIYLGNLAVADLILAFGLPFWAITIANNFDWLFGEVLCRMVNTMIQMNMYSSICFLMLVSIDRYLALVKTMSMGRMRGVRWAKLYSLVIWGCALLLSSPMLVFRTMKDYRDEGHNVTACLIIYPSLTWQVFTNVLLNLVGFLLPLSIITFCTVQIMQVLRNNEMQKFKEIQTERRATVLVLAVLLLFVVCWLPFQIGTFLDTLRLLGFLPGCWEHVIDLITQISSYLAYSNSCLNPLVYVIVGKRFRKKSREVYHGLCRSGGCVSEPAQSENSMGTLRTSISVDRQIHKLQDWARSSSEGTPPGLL
Nature of the assay: In vitro inhibitory activity towards bradykinin receptor B2 using [3H]BK (0.06 nM) as a radioligand in guinea pig ileum membrane preparation. In kind it is cell membranes. The procedure, abridged:
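Ileal membranes from male Hartley guinea pigs, prepared in TES/1,10-phenanthroline pH 6.8 with 100000 g pellet. Membranes (0.2 mg protein/mL) incubated with [3H]BK and varying compound concentrations 60 min at room temperature in binding buffer with bacitracin, DTT, captopril, BSA. Filter harvest, scintillation counting; nonspecific with 1 μM BK. IC50 as mean of ≥3 determinations.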

The target of assay [2] is T2, B2 bradykinin receptor (Homo sapiens, UniProt P30411).
T2 sequence (P30411 whole entry): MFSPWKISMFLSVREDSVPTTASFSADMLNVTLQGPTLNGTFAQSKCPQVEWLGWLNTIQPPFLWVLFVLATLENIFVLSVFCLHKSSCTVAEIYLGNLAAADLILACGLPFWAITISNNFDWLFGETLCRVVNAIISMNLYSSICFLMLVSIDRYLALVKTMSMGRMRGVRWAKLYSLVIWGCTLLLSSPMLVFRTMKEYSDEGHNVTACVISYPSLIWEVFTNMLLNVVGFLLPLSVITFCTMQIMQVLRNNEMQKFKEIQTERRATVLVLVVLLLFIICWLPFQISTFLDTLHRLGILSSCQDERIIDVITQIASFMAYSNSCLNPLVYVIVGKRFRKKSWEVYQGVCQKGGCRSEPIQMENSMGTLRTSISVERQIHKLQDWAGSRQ
The assay is described as follows: In vitro inhibitory activity towards human bradykinin receptor B2 expressed in CHO cells using [3H]BK (1.0 nM) as a radioligand. It is filed as cell-based. In a few lines: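 Stably transfected CHO (dhfr-) cells seeded at 3.0 × 10^4 cells/well, cultured 1 day, then incubated with test compounds for 2 h at 4 °C. Binding buffer was HEPES/N-methyl-D-glucamine pH 7.2 with bacitracin, enalaprilat and BSA. Cells solubilized in SDS/NaOH and counted by scintillation; nonspecific binding with 1 μM unlabeled BK. Run three times.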

In assay [3] the test system is Cavia porcellus. Nature of the assay: Compound was evaluated for percentage inhibition against BK-induced bronchoconstriction in anesthetized guinea pig, intravenously at a concentration of 10 mg/kg. As to conditions: route intravenous. In kind it is functional. The procedure, abridged:
(§1)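 Male Hartley guinea pigs (470-750 g), fasted overnight, pentobarbital 30 mg/kg ip, tracheal and jugular cannulation, ventilated 10 mL/kg at 60 breaths/min; alcuronium 0.5 mg/kg iv, propranolol 10 mg/kg sc. BK 5 μg/kg iv; compound in 5% citric acid iv 25 min later, BK repeated 5 min after drug. Peak insufflation pressure rise (Konzett-Rossler); % inhibition vs vehicle, n=3-4.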

Assay [4] deals with Cavia porcellus. The assay is described as follows: Compound was evaluated for percentage inhibition against BK-induced bronchoconstriction in anesthetized guinea pig, intravenously at a concentration of 1 mg/kg. In kind it is functional. The note with it: route intravenous. In a few lines:
as §1

One may read the IC50 as the concentration at which inhibition is half-maximal. Low values mean greater potency in that assay, high ones weaker potency in that assay. The term inhibition in vivo denotes the drop in the measured response relative to a control, in per cent.

On to `Cc1cc(-n2ccnc2)c2cccc(OCc3c(Cl)ccc(N(C)C(=O)CNC(=O)/C=C/c4ccc(C(=O)N(C)C)cc4)c3Cl)c2n1`, for which the IC50 in assay [1] was 4.3 nM; in assay [2], 0.35 nM.
Turning to `Cc1cc(-n2cccn2)c2cccc(OCc3c(Cl)ccc(N(C)C(=O)CNC(=O)/C=C/c4ccc(C(=O)N(C)C)cc4)c3Cl)c2n1`, the IC50 in assay [1] came to 3.3 nM; in assay [2], 0.18 nM.
For the compound `CNC(=O)c1ccc(/C=C/C(=O)NCC(=O)N(C)c2ccc(Cl)c(COc3cccc4c(-n5cncn5)cc(C)nc34)c2Cl)cc1`, the figures for the half-inhibitory concentration (IC50) in assay [1] and in assay [2] were 4.4 nM and 0.23 nM, respectively.
The corresponding values for `Cc1cc(-n2ccnc2)c2cccc(OCc3c(Cl)ccc(N(C)C(=O)CNC(=O)/C=C/c4ccc(C(=O)Nc5ccncc5)cc4)c3Cl)c2n1` are 17 nM and 0.42 nM.
The corresponding values for `CNC(=O)c1ccc(/C=C/C(=O)NCC(=O)N(C)c2ccc(C)c(COc3cccc4c(-c5ccccc5)cc(C)nc34)c2C)cc1` are 3.1 nM and 1 nM.
For `CNC(=O)c1ccc(/C=C/C(=O)NCC(=O)N(C)c2ccc(Cl)c(COc3cccc4c(N(C)C)cc(C)nc34)c2Cl)cc1`, the figures for the half-inhibitory concentration (IC50) in assay [1] and in assay [2] were 1.8 nM and 3.2 nM, respectively.
For `Cc1cc(N(C)C)c2cccc(OCc3c(Cl)ccc(N(C)C(=O)CNC(=O)/C=C/c4ccc(C(=O)N(C)C)cc4)c3Cl)c2n1` the same measures were 2.9 nM and 2.1 nM.
As for `Cc1cc(-n2ccnn2)c2cccc(OCc3c(Cl)ccc(N(C)C(=O)CNC(=O)/C=C/c4ccc(C(=O)N(C)C)cc4)c3Cl)c2n1`, the IC50 is 9.1 nM in assay [1] and 0.28 nM in assay [2].
For `CNC(=O)c1ccc(/C=C/C(=O)NCC(=O)N(C)c2ccc(Cl)c(COc3cccc4c(-n5ccnc5)cc(C)nc34)c2Cl)cc1` the same measures were 3.7 nM and 0.28 nM.
The corresponding values for `CNC(=O)c1ccc(/C=C/C(=O)NCC(=O)N(C)c2ccc(Cl)c(COc3cccc4c(-n5cccn5)cc(C)nc34)c2Cl)cc1` are 2.7 nM and 0.17 nM.
Turning to `Cc1cc(-n2ccnc2)c2cccc(OCc3c(Cl)ccc(-n4cccc4CNC(=O)/C=C/c4ccc(C(=O)NCc5ccccn5)cc4)c3Cl)c2n1`, the figures for the concentration for half-maximal inhibition (IC50) in assay [1] and in assay [2] were 6 nM and 0.43 nM, respectively.
For `Cc1cc(-n2ccnc2)c2cccc(OCc3c(Cl)ccc(N(C)C(=O)CNC(=O)Nc4cccc(C(=O)Nc5ccncc5)c4)c3Cl)c2n1`, the 50% inhibitory concentration (IC50) in assay [1] came to 6.6 nM; in assay [2], 0.23 nM. At 10 mg/kg the inhibition in vivo in assay [3] was 56.8%.
Consider `Cc1cc(-n2ccnc2)c2cccc(OCc3c(Cl)ccc(-n4cccc4CNC(=O)/C=C/c4ccc(C(=O)N(C)C)cc4)c3Cl)c2n1`, for which the values for the IC50 in assay [1] and in assay [2] were 3 nM and 0.26 nM, respectively. The inhibition in vivo at 1 mg/kg in assay [4] was found to be 46%.
Compound `N=C(N)NCCC[C@@H](N)C(=O)N[C@@H](CCCNC(=N)N)C(=O)N1CCC[C@H]1C(=O)N1C[C@H](O)C[C@H]1C(=O)NCC(=O)N[C@@H](Cc1cccs1)C(=O)N[C@@H](CO)C(=O)N1Cc2ccccc2C[C@@H]1C(=O)N1[C@H](C(=O)N[C@@H](CCCNC(=N)N)C(=O)O)C[C@@H]2CCCC[C@@H]21` [ICATIBANT] had an inhibition in vivo at 1 mg/kg in assay [4] of 63.4%.

The values above are taken from ChEMBL document CHEMBL1149113 (J Med Chem, 2004).
